{"data": "Results from different studies", "cell line": "PC-3", "observed": "cell growth or viability", "note": "Compare with care: the assays were run in different laboratories."}
{"SMILES": "COC(=O)c1cc(-c2cccc(NC(=O)C3CCCN(C(=O)c4cc(C(F)(F)F)cc(C(F)(F)F)c4)C3)c2)co1 (stereo not drawn)", "method": "WST-1", "concentration": "100 µM", "inhibition [%]": 0}
{"SMILES": "COc1ccc(C(=O)/C=C/c2c(F)cccc2Cl)cc1S(N)(=O)=O", "method": "SRB", "concentration": "10 µM", "inhibition [%]": 81}
{"SMILES": "O=C(Nc1cccc(S(=O)(=O)N2CCCC2)c1)C1CCCN(C(=O)c2cc(C(F)(F)F)cc(C(F)(F)F)c2)C1 (stereo not drawn)", "method": "WST-1", "concentration": "100 µM", "inhibition [%]": 0}
{"SMILES": "COc1ccc(C(=O)/C=C/c2cccc3ccccc23)cc1S(N)(=O)=O", "method": "SRB", "concentration": "10 µM", "inhibition [%]": 87}
{"SMILES": "O=C(CN1C(=O)/C(=C/c2cccc(F)c2)SC1=S)Nc1ccccc1", "method": "MTT", "concentration": "10 µM", "inhibition [%]": 18.9}
{"SMILES": "O=C(Nc1cccc(-c2ccco2)c1)C1CCCN(C(=O)c2cc(C(F)(F)F)cc(C(F)(F)F)c2)C1 (stereo not drawn)", "method": "WST-1", "concentration": "100 µM", "inhibition [%]": 0}
{"SMILES": "COc1ccc(C(=O)/C=C/c2cccnc2)cc1S(N)(=O)=O", "method": "SRB", "concentration": "10 µM", "inhibition [%]": 22}
{"SMILES": "O=C(CN1C(=O)/C(=C/c2ccncc2)SC1=S)Nc1ccccc1", "method": "MTT", "concentration": "10 µM", "inhibition [%]": 5.33}
{"SMILES": "COc1ccc(C(=O)/C=C/c2cccc(Br)c2)cc1S(N)(=O)=O", "method": "SRB", "concentration": "10 µM", "inhibition [%]": 135}
{"SMILES": "COC(=O)c1cccc(NC(=O)C2CCCN(C(=O)c3cc(C(F)(F)F)cc(C(F)(F)F)c3)C2)c1 (stereo not drawn)", "method": "WST-1", "concentration": "100 µM", "inhibition [%]": 0}
{"SMILES": "COc1ccc(/C=C2\\SC(=S)N(CC(=O)Nc3ccccc3)C2=O)cc1", "method": "MTT", "concentration": "10 µM", "inhibition [%]": 25}
{"SMILES": "COc1cc(CNC(=O)C[C@H](C)CCC=C(C)C)ccc1OCc1cn(-c2ccc(Cl)cc2)nn1", "method": "SRB", "concentration": "10 µM", "inhibition [%]": 28}
{"SMILES": "O=C(CN1C(=O)/C(=C/c2ccc([N+](=O)[O-])cc2)SC1=S)Nc1ccccc1", "method": "MTT", "concentration": "10 µM", "inhibition [%]": 16.6}
{"SMILES": "COc1ccccc1/C=C/C(=O)c1ccc(OC)c(S(N)(=O)=O)c1", "method": "SRB", "concentration": "10 µM", "inhibition [%]": 52}
{"SMILES": "O=C1Nc2ccccc2C1=NNc1nnc2n1N=C(c1ccccc1)CS2", "method": "SRB", "concentration": "10 µM", "inhibition [%]": 20}
